{"data": "Assay results collected from several papers", "CA2": "Carbonic anhydrase 2 (CA2, Homo sapiens, UniProt P00918)", "ADRA2A": "Alpha-2A adrenergic receptor (ADRA2A, Homo sapiens, UniProt P08913)", "CA1": "Carbonic anhydrase 1 (CA1, Homo sapiens, UniProt P00915)", "note": "Compare with care: the assays were run in different laboratories."}
{"SMILES": "OC1CCN(c2ccc(/C=N/NC(=S)Nc3cccc(Cl)c3Cl)cc2)CC1", "target": "CA2", "effect on": "enzyme activity", "action": "inhibitor", "Ki [µM]": 0.271}
{"SMILES": "Cc1cc(Oc2ncccc2CN2CCN(c3ccccc3C)CC2)ccc1-c1c(C)c(=O)[nH]c(=O)n1C", "target": "ADRA2A", "effect on": "ligand displacement", "method": "radioligand", "Ki [µM]": 0.0594}
{"SMILES": "O=C(Oc1ccc(-c2ccccc2)cc1)c1ccc(=O)oc1", "target": "CA1", "effect on": "enzyme activity", "action": "inhibitor", "method": "stopped-flow", "Ki [µM]": "> 100"}
{"SMILES": "Cc1cc(Oc2ncccc2CN2CCN(c3ccc([N+](=O)[O-])cc3C(F)(F)F)CC2)ccc1-c1c(C)c(=O)[nH]c(=O)n1C", "target": "ADRA2A", "effect on": "ligand displacement", "method": "radioligand", "Ki [µM]": 2.11}
{"SMILES": "CC1=C(/C=C/C(C)=C/C=C/C(C)=C\\C(=O)O)C(C)(C)CCC1", "target": "CA2", "effect on": "enzyme activity", "action": "inhibitor", "method": "absorbance", "Ki [µM]": 6.9}
{"SMILES": "NS(=O)(=O)c1nnc(NC(=O)CN2CCC(F)CC2)s1", "target": "CA1", "effect on": "enzyme activity", "action": "inhibitor", "method": "stopped-flow", "Ki [µM]": 0.0682}
{"SMILES": "Cc1cc(Oc2ncccc2CN2CCN(c3ccc(Br)cc3)CC2)ccc1-c1c(C)c(=O)[nH]c(=O)n1C", "target": "ADRA2A", "effect on": "ligand displacement", "method": "radioligand", "Ki [µM]": 0.841}
{"SMILES": "O=C(NCc1cn(-c2ccccc2)nn1)c1ccc(=O)oc1", "target": "CA1", "effect on": "enzyme activity", "action": "inhibitor", "method": "stopped-flow", "Ki [µM]": "> 100"}
{"SMILES": "CC(C)(C(=O)O)c1ccc(C(O)CCCN2CCC(C(O)(c3ccccc3)c3ccccc3)CC2)cc1 (stereo not drawn)", "target": "CA1", "effect on": "enzyme activity", "action": "inhibitor", "Ki [µM]": 13.1}
{"SMILES": "NS(=O)(=O)c1nnc(NC(=O)C2CCC3(CCCCC3)C2)s1 (stereo not drawn)", "target": "CA2", "effect on": "enzyme activity", "action": "inhibitor", "method": "stopped-flow", "Ki [µM]": 0.0401}
{"SMILES": "CCOC(=O)N1CCC(=C2c3ccc(Cl)cc3CCc3cccnc32)CC1", "target": "CA1", "effect on": "enzyme activity", "action": "inhibitor", "Ki [µM]": 8.09}
{"SMILES": "O=C(NCc1cn(-c2ccc([N+](=O)[O-])cc2)nn1)c1ccc(=O)oc1", "target": "CA1", "effect on": "enzyme activity", "action": "inhibitor", "method": "stopped-flow", "Ki [µM]": "> 100"}
{"SMILES": "CCOCCn1c(C2CCN(CCc3ccc(C(C)(C)C(=O)O)cc3)CC2)nc2ccccc21", "target": "CA1", "effect on": "enzyme activity", "action": "inhibitor", "Ki [µM]": 9.53}
{"SMILES": "Cc1cc(Oc2ncccc2CN2CCN(c3ccccc3O)CC2)ccc1-c1c(C)c(=O)[nH]c(=O)n1C", "target": "ADRA2A", "effect on": "ligand displacement", "method": "radioligand", "Ki [µM]": 0.057}
{"SMILES": "COc1ccc(-n2cc(COC(=O)c3ccc(=O)oc3)nn2)cc1", "target": "CA1", "effect on": "enzyme activity", "action": "inhibitor", "method": "stopped-flow", "Ki [µM]": "> 100"}
{"SMILES": "Cc1cccc(CC(=O)Nc2nnc(S(N)(=O)=O)s2)c1", "target": "CA1", "effect on": "enzyme activity", "action": "inhibitor", "method": "stopped-flow", "Ki [µM]": 0.0424}
{"SMILES": "Cc1cc(Oc2ncccc2CN2CCN(c3cccc(C)c3C)CC2)ccc1-c1c(C)c(=O)[nH]c(=O)n1C", "target": "ADRA2A", "effect on": "ligand displacement", "method": "radioligand", "Ki [µM]": 0.0419}
{"SMILES": "O=c1[nH]c(=O)n([C@H]2C[C@H](O)[C@@H](CO)O2)cc1/C=C/Br", "target": "CA1", "effect on": "enzyme activity", "action": "inhibitor", "Ki [µM]": 8.39}
{"SMILES": "Cc1cc(Oc2ncccc2CN2CCN(c3ccc(F)c(F)c3)CC2)ccc1-c1c(C)c(=O)[nH]c(=O)n1C", "target": "ADRA2A", "effect on": "ligand displacement", "method": "radioligand", "Ki [µM]": 0.418}
{"SMILES": "CC[C@H]1OC(=O)[C@H](C)[C@@H](O[C@H]2C[C@@](C)(OC)[C@@H](O)[C@H](C)O2)[C@H](C)[C@@H](O[C@@H]2O[C@H](C)C[C@H](N(C)C)[C@H]2O)[C@](C)(O)C[C@@H](C)CN(C)[C@H](C)[C@@H](O)[C@]1(C)O", "target": "CA2", "effect on": "enzyme activity", "action": "inhibitor", "method": "absorbance", "Ki [µM]": 8.17}
{"SMILES": "Cc1ccc(OC(=O)c2ccc(=O)oc2)cc1", "target": "CA1", "effect on": "enzyme activity", "action": "inhibitor", "method": "stopped-flow", "Ki [µM]": "> 100"}
{"SMILES": "Nc1nc2c(ncn2COCCO)c(=O)[nH]1", "target": "CA2", "effect on": "enzyme activity", "action": "inhibitor", "method": "absorbance", "Ki [µM]": 8.68}
{"SMILES": "Cc1cc(Oc2ncccc2CN2CCN(c3cccc(Cl)c3)CC2)ccc1-c1c(C)c(=O)[nH]c(=O)n1C", "target": "ADRA2A", "effect on": "ligand displacement", "method": "radioligand", "Ki [µM]": 0.161}
{"SMILES": "Cc1ccc(CCC(=O)Nc2nnc(S(N)(=O)=O)s2)cc1", "target": "CA2", "effect on": "enzyme activity", "action": "inhibitor", "method": "stopped-flow", "Ki [µM]": 0.0118}
{"SMILES": "COc1cc(C)c(/C=C/C(C)=C/C=C/C(C)=C/C(=O)O)c(C)c1C", "target": "CA2", "effect on": "enzyme activity", "action": "inhibitor", "method": "absorbance", "Ki [µM]": 7.94}
{"SMILES": "Cc1cc(Oc2ncccc2CN2CCN(c3ccccn3)CC2)ccc1-c1c(C)c(=O)[nH]c(=O)n1C", "target": "ADRA2A", "effect on": "ligand displacement", "method": "radioligand", "Ki [µM]": 0.123}
{"SMILES": "CC1(C)CCN(CC(=O)Nc2nnc(S(N)(=O)=O)s2)CC1", "target": "CA2", "effect on": "enzyme activity", "action": "inhibitor", "method": "stopped-flow", "Ki [µM]": 0.0311}
